Results as given in ChEMBL document CHEMBL3621108, “Discovery, Development, and SAR of Aminothiazoles as LIMK Inhibitors with Cellular Anti-Invasive Properties” (J Med Chem, 2015).

Key:
LIM domain kinase 1 [1] = target: T1, LIM domain kinase 1 (Homo sapiens, UniProt P53667); assay: Inhibition of recombinant N-terminal 6His-tagged LIMK1 (unknown origin) expressed in Sf21 cells by HTRF assay using cofilin as a substrate
Target sequence in this assay (P53667 whole entry, the tested form may be a part): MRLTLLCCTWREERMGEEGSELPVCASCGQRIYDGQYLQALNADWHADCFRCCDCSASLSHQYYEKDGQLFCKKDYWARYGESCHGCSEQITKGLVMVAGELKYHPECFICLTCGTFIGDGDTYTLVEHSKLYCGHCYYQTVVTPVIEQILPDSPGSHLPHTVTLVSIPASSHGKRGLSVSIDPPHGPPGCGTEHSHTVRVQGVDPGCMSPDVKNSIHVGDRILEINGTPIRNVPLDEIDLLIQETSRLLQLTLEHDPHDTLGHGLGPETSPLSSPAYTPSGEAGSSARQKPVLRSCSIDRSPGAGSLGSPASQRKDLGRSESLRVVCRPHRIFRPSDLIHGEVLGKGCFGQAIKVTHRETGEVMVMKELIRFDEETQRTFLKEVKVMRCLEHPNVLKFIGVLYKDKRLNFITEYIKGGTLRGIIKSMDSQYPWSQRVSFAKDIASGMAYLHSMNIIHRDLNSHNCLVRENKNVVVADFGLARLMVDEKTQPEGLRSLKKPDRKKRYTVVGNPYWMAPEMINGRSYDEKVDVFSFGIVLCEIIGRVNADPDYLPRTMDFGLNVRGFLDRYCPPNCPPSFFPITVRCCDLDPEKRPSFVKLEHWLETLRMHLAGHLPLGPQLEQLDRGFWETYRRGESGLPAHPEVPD

LIM domain kinase 1 [2] = target: T1, LIM domain kinase 1; assay: Inhibition of LIMK1 in human ZR75-1 cells assessed as inhibition of cofilin phosphorylation after 5 hrs; type: cell-based, ZR-75-1
Summary of the method: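 p-Cofilin biomarker assay in ZR-75-1 cells, imaged and quantified on a Cellomics array scan instrument.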
Target sequence in this assay (P53667 whole entry, the tested form may be a part): as above

LIM domain kinase 2 [3] = target: T2, LIM domain kinase 2 (Homo sapiens, UniProt P53671); assay: Inhibition of human N-terminal GST-tagged LIMK2
Summary of the method: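 LIMK2 activity measured in a lanthabind-format assay.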
Target sequence in this assay (P53671 whole entry, the tested form may be a part): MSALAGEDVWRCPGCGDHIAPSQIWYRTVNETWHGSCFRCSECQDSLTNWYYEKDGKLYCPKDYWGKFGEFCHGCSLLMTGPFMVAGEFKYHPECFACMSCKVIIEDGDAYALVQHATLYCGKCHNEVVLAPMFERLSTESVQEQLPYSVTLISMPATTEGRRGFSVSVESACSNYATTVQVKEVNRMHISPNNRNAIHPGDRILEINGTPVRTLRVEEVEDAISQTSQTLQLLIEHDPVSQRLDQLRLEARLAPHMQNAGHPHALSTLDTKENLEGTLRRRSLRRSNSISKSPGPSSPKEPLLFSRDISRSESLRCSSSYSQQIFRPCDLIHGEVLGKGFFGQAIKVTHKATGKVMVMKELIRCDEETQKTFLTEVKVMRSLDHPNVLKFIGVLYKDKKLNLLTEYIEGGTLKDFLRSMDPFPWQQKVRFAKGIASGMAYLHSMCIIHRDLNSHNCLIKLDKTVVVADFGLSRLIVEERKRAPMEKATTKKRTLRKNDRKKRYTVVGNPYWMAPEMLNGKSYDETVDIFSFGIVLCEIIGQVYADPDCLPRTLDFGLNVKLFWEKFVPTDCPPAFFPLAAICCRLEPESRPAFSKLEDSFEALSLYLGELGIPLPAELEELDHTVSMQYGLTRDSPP

[4] = Metabolic stability in mouse liver microsome assessed per gram of tissue; type: ADME; details: microsomes
Liver microsome = assay: Metabolic stability in human liver microsome assessed per gram of tissue; type: ADME; details: microsomes
[5] = Cytotoxicity against human MDA-MB-231 cells assessed as viable cells at 10 uM; type: cell-based; details: read-out: Activity
Summary of the method: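 MTT viability assay; cells exposed to 10 µM inhibitor, read-out as % viable cells.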

MDA-MB-231 = assay: Antiinvasion activity in human MDA-MB-231-luc cells at 3 uM by matrigel inverse invasion assay; type: functional
Summary of the method: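 MDA MB-231-luc cells plated on underside of transwell filter; invasion into matrigel plug (inverse format) scored by confocal microscopy of plug sections. Inhibition = proportion of cells invading beyond 60 µm versus under 60 µm, relative to control; compound at 3 µM.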

[6] = target: 5'-AMP-activated protein kinase catalytic subunit alpha-1 (Homo sapiens) (UniProt Q13131); details: 10 uM
Sequence of 5'-AMP-activated protein kinase catalytic subunit alpha-1 (Homo sapiens) (Q13131 whole entry, looked up): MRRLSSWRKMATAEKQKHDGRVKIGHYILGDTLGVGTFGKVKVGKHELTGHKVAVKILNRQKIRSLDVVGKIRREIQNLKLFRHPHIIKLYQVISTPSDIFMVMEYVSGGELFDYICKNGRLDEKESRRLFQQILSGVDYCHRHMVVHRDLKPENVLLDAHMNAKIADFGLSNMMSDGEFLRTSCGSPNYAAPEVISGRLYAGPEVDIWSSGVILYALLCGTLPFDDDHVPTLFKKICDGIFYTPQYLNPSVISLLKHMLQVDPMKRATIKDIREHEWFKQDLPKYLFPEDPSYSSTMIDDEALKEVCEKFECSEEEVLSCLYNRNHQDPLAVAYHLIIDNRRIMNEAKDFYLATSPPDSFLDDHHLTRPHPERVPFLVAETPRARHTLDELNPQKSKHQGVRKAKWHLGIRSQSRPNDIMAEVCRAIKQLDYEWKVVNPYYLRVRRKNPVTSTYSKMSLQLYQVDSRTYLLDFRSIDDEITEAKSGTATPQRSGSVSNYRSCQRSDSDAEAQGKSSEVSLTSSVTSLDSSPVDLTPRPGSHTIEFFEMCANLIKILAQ

[7] = target: 5'-AMP-activated protein kinase catalytic subunit alpha-2 (Homo sapiens) (UniProt P54646); details: 10 uM
Sequence of 5'-AMP-activated protein kinase catalytic subunit alpha-2 (Homo sapiens) (P54646 whole entry, looked up): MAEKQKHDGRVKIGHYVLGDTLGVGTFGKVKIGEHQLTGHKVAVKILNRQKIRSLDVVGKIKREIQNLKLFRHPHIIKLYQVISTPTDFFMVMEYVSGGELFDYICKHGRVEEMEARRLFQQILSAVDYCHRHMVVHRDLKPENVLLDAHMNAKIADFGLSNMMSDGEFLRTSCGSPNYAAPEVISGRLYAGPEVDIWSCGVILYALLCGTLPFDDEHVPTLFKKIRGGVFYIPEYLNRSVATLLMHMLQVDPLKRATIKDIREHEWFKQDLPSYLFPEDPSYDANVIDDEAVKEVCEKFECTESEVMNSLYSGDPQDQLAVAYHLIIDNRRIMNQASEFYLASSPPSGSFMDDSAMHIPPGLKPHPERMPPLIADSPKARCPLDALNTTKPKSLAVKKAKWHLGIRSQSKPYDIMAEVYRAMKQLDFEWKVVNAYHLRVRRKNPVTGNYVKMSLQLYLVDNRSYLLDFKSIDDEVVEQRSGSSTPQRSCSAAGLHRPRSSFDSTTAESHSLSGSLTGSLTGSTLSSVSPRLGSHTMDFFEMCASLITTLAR

[8] = target: Cyclin-dependent kinase 2 (Homo sapiens) (UniProt P24941); details: 10 uM
[9] = target: Cyclin-dependent kinase 7 (Homo sapiens) (UniProt P50613); details: 10 uM
Sequence of Cyclin-dependent kinase 7 (Homo sapiens) (P50613 whole entry): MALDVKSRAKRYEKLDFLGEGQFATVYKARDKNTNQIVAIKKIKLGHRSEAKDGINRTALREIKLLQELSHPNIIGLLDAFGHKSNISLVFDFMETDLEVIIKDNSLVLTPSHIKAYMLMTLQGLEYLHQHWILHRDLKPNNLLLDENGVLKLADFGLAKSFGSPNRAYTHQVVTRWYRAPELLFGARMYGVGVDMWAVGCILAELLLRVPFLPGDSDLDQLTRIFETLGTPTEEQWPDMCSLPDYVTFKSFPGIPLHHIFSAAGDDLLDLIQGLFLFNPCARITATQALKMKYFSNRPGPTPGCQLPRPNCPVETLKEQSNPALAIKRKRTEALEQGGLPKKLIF

[10] = target: T3, Cyclin-dependent kinase-like 2 (Homo sapiens) (UniProt Q92772); details: 10 uM
T3 sequence (whole entry): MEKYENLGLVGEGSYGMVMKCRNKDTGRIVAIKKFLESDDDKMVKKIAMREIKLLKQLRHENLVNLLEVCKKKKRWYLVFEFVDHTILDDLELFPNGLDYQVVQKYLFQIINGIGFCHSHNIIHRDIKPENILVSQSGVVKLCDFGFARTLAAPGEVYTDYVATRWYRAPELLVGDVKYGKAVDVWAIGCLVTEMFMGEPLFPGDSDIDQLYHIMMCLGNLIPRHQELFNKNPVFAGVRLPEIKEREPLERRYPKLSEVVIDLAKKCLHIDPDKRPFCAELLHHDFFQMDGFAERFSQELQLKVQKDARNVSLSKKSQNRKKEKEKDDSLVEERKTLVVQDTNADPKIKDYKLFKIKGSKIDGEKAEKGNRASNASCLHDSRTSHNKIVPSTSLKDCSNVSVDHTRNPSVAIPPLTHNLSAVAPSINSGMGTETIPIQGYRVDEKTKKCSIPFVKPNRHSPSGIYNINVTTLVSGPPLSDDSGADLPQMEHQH

[11] = target: T4, Discoidin domain-containing receptor 2 (Homo sapiens) (UniProt Q16832); details: 10 uM
T4 sequence (whole entry): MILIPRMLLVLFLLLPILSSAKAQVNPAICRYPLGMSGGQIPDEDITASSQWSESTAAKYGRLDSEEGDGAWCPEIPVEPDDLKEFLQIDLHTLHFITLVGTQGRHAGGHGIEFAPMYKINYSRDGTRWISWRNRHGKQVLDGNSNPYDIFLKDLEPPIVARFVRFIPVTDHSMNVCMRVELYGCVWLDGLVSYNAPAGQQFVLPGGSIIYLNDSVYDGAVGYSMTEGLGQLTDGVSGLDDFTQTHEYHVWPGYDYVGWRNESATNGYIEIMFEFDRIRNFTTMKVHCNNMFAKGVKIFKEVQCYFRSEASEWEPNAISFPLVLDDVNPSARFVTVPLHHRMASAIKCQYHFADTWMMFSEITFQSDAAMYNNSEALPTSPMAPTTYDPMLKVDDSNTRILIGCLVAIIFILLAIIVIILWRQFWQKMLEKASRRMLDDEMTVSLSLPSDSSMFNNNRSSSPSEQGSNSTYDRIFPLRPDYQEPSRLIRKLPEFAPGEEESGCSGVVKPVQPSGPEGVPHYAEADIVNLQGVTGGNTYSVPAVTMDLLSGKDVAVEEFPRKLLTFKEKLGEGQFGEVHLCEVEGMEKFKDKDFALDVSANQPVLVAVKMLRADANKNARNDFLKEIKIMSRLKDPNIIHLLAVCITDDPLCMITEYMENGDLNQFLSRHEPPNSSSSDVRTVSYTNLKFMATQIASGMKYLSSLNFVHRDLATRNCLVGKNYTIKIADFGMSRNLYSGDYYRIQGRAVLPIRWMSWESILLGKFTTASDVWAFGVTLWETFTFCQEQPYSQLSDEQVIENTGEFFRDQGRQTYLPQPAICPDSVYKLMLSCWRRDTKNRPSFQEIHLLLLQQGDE

[12] = target: T5, Mitogen-activated protein kinase 15 (Homo sapiens) (UniProt Q8TD08); details: 10 uM
T5 sequence (whole entry): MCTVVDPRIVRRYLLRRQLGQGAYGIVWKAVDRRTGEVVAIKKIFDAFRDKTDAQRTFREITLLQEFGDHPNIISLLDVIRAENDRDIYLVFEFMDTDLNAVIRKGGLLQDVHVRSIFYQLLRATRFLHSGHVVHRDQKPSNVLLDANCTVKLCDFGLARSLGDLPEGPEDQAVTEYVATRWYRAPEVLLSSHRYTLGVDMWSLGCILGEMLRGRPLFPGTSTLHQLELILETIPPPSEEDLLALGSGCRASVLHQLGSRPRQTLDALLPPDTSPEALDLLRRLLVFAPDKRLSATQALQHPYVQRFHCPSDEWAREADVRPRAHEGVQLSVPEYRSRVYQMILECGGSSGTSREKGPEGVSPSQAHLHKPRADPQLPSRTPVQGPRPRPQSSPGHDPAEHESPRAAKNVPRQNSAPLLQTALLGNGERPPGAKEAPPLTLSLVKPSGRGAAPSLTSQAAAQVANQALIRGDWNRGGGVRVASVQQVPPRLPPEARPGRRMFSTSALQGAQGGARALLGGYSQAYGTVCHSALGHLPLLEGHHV

[13] = target: T6, Serine/threonine-protein kinase MAK (Homo sapiens) (UniProt P20794); details: 10 uM
T6 sequence (whole entry): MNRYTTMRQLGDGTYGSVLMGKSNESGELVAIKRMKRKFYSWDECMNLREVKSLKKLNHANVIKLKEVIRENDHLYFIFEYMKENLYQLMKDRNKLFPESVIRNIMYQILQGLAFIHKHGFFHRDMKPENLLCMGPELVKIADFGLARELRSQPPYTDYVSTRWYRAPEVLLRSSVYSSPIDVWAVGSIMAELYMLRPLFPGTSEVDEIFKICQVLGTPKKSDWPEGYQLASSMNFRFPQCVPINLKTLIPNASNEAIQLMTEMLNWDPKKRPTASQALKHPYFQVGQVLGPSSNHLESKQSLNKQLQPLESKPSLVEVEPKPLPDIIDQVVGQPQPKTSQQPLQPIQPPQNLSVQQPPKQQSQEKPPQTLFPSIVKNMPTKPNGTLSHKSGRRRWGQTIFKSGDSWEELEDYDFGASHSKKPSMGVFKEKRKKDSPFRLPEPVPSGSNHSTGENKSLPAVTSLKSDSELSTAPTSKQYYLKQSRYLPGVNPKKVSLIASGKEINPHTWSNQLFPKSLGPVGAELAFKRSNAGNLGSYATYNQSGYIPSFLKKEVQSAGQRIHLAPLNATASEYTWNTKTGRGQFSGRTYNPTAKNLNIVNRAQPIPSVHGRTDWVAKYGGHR

[14] = target: Serine/threonine-protein kinase PAK 3 (Homo sapiens) (UniProt O75914); details: 10 uM
Sequence of Serine/threonine-protein kinase PAK 3 (Homo sapiens) (O75914 whole entry, looked up): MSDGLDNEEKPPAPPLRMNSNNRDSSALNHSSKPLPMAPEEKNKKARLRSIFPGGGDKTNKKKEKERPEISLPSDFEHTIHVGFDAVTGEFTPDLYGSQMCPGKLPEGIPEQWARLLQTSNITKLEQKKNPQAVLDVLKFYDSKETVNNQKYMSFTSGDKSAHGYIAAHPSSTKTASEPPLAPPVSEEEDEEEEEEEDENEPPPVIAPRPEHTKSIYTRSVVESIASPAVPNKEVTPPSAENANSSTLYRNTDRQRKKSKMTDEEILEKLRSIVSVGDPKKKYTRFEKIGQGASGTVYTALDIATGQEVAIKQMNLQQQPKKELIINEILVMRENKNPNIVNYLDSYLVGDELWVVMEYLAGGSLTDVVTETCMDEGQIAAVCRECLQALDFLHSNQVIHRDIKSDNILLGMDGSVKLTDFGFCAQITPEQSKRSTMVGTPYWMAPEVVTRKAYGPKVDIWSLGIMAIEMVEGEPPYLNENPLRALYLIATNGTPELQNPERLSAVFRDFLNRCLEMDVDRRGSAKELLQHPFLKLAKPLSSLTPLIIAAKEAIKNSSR

[15] = target: Cyclin-dependent kinase 18 (Homo sapiens) (UniProt Q07002); details: 10 uM
Sequence of Cyclin-dependent kinase 18 (Homo sapiens) (Q07002 whole entry): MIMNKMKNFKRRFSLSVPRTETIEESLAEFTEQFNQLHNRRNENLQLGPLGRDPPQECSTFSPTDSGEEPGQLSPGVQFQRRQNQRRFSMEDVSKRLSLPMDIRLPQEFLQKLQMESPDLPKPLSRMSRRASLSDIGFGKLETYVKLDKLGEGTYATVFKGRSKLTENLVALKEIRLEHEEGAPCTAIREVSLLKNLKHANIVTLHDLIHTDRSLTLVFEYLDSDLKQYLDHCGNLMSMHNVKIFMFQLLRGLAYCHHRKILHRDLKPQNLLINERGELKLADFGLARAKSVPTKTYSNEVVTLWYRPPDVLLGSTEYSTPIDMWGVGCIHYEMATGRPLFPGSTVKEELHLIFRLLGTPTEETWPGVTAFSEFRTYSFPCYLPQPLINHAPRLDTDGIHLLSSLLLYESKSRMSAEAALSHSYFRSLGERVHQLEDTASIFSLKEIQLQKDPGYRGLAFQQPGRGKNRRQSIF

[16] = target: T7, Phosphatidylinositol 5-phosphate 4-kinase type-2 gamma (Homo sapiens) (UniProt Q8TBX8); details: 10 uM
T7 sequence (whole entry): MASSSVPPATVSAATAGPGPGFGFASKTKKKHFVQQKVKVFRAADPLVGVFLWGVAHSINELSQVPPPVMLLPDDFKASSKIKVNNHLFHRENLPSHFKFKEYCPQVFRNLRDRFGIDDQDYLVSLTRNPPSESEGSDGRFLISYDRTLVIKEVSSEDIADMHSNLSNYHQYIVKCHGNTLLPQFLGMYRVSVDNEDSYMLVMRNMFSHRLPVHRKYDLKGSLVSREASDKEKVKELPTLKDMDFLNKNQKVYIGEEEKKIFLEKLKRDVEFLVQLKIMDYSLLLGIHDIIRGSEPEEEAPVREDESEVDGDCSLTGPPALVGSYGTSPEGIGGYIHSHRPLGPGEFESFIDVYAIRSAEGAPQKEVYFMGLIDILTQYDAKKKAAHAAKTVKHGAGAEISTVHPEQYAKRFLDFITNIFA

[17] = target: Serine/threonine-protein kinase 16 (Homo sapiens) (UniProt O75716); details: 10 uM
Sequence of Serine/threonine-protein kinase 16 (Homo sapiens) (O75716 whole entry, the tested form may be a part): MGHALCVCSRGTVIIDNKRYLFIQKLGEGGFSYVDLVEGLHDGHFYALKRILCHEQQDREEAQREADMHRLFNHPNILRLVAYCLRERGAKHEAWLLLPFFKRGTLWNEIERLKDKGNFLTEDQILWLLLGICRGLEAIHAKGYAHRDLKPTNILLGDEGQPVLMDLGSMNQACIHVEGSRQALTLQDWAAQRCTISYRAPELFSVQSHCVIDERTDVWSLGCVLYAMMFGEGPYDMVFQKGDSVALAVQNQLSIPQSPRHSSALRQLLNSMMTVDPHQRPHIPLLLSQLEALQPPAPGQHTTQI

LIM domain kinase 1 [18] = target: T1, LIM domain kinase 1; details: 10 uM
Target sequence in this assay (P53667 whole entry, looked up, the tested form may be a part): as the sequence (P53667 whole entry, the tested form may be a part) above

LIM domain kinase 2 [19] = target: T2, LIM domain kinase 2; details: 10 uM
Target sequence in this assay (P53671 whole entry, looked up, the tested form may be a part): as the sequence (P53671 whole entry, the tested form may be a part) above

| IC50 (LIM domain kinase 1 [1]) [nM] | IC50 (LIM domain kinase 1 [2]) [nM] | Compound | also measured |
| --- | --- | --- | --- |
| 20 | 1400 | CC(=O)Nc1ncc(-c2ccncc2-c2ccccc2Cl)s1 |  |
| 574 |  | CCCNc1ncc(-c2cnccc2-c2ccccc2Cl)s1 |  |
| 40 | 9200 | C[C@H](Nc1ncc(-c2ccncc2-c2ccccc2Cl)s1)c1ccccc1 |  |
| 13 | 2500 | CCCNc1ncc(-c2ccncc2-c2ccc(OC)cc2C(F)(F)F)s1 |  |
| 850 |  | CCCNc1ncc(-c2ccncc2-c2ccccc2)s1 |  |
| 15 | 3800 | CCCNc1ncc(-c2ccncc2-c2ccccc2Cl)s1 |  |
| 1 |  | Cc1ccc(-c2cnccc2-c2cnc(NC(=O)C(C)C)s2)c(Cl)c1 | IC50 (LIM domain kinase 2 [3]): 3 nM; Stability [4]: 19.4 mL/min; Stability (Liver microsome): 8.3 mL/min; viability at 10 µM [5]: 131%; inhibition at 3 µM (MDA-MB-231): 48% |
| 3100 |  | CCCN(C)c1ncc(-c2ccncc2-c2ccccc2Cl)s1 |  |
| 327 |  | CCCNc1ncc(-c2cccnc2-c2ccccc2Cl)s1 |  |
| 500 |  | CCCNc1ncc(-c2ccncc2-c2cccc(Cl)c2)s1 |  |
| ≥ 30000 |  | CCCNc1ncc(-c2ncccc2-c2ccccc2Cl)s1 |  |
| 19000 |  | CCCNc1ncc(-c2ccncc2)s1 |  |
| 3 | 600 | Clc1ccccc1-c1cnccc1-c1cnc(Nc2ccccc2)s1 |  |
| 4000 |  | C=CCNc1nc(N)c(C(=O)c2ccc3c(c2)OCO3)s1 |  |
| 5 | 1500 | CC(C)CNc1ncc(-c2ccncc2-c2ccccc2Cl)s1 | viability at 10 µM [5]: 88%; inhibition at 3 µM (MDA-MB-231): 34% |
| 3 | 800 | CC(C)C(=O)Nc1ncc(-c2ccncc2-c2ccccc2Cl)s1 |  |
|  | 2000 | COc1ccc(-c2cnccc2-c2cnc(NC(=O)C(C)C)s2)c(C(F)(F)F)c1 | IC50 (LIM domain kinase 2 [3]): 48 nM; Stability [4]: 5.2 mL/min; Stability (Liver microsome): 3.7 mL/min; viability at 10 µM [5]: 106%; inhibition at 3 µM (MDA-MB-231): 52%; inhibition [6]: > 90%; inhibition [7]: > 90%; inhibition [8]: > 90%; inhibition [9]: > 90%; inhibition [10]: > 90%; inhibition [11]: > 90%; inhibition [12]: > 90%; inhibition [13]: > 90%; inhibition [14]: > 90%; inhibition [15]: > 90%; inhibition [16]: > 90%; inhibition [17]: > 90%; inhibition (LIM domain kinase 1 [18]): > 90%; inhibition (LIM domain kinase 2 [19]): > 90% |
| 4 | 2100 | C[C@@H](Nc1ncc(-c2ccncc2-c2ccccc2Cl)s1)c1ccccc1 |  |
| 270 | > 30000 | Nc1ncc(-c2ccncc2-c2ccccc2Cl)s1 |  |
| 3300 |  | CCCNc1ncc(-c2ccncc2-c2ccccc2C(C)C)s1 |  |
| 120 | 14000 | CCNc1ncc(-c2ccncc2-c2ccccc2Cl)s1 |  |
| 37 | 2200 | CCCNc1ncc(-c2ccncc2-c2ccccc2C(F)(F)F)s1 |  |
| 82 | 11500 | CCCNc1ncc(-c2ccncc2-c2ccccc2C)s1 |  |
| 620 |  | CCCNc1ncc(-c2ccncc2-c2ccc(Cl)cc2)s1 |  |
